Measurements from ChEMBL document CHEMBL2331455, “Potent vasorelaxant analogs from chemical modification and biotransformation of isosteviol” (Eur J Med Chem, 2013).

Tested on: Vero
Test: Cytotoxicity against african green monkey Vero cells
Assay type: cell-based
Conditions: chlorocebus sabaeus

Structure (SMILES) | Activity
C[C@@]12CC[C@H]3[C@]4(C)CCC[C@@](C)(C(=O)O)[C@H]4C[C@H](O)[C@]3(CC1=O)C2 | Non-toxic

Tested on: Aorta
Test: Vasorelaxant activity in Sprague-Dawley rat aorta assessed as reduction of phenylephrine-induced contraction
Assay type: functional, tissue-based
Conditions: not given
How it was run: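 Aortic rings held in HPSS (140 mM NaCl, 5 mM KCl, 2 mM CaCl2, 1 mM MgCl2, 5 mM HEPES, 11 mM glucose, pH 7.4) and equilibrated 2 h with several buffer changes. Isometric force changes were recorded continuously. Acetylcholine served as positive control.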

Structure (SMILES) | EC50 [nM]
CC(=O)O[C@@H]1C[C@]23CC[C@H]4[C@@](C)(CCC[C@@]4(C)C(=O)O)[C@@H]2CC[C@@]1(C)C3 | 4.88
C[C@@]12CC[C@H]3[C@]4(C)CCC[C@@](C)(C(=O)O)[C@H]4C[C@H](O)[C@]3(C[C@H]1O)C2 | 41.8
C[C@@]12CC[C@H]3[C@]4(C)CCC[C@@](C)(C(=O)O)[C@H]4C[C@@H](O)[C@]3(C[C@H]1O)C2 | 39.8
C[C@@]12CCC[C@@](C)(C(=O)O)[C@H]1CC[C@@]13C[C@@H](O)[C@@](C)(CC[C@@H]21)[C@@H]3O | 303
CC(=O)O[C@@H]1C[C@@]23C[C@]1(C)CC[C@H]2[C@]1(C)CCC[C@@](C)(C(=O)O)[C@H]1C[C@@H]3O | 59.7
CC(=O)O[C@@H]1C[C@]23CC[C@H]4[C@@](C)(CCC[C@@]4(C)C(=O)O)[C@@H]2CC[C@@]1(C)[C@@H]3O | 19.5
C[C@@]12CC[C@@H]3[C@@](CC[C@H]4[C@@]3(C)CCC[C@@]4(C)C(=O)O)(C[C@H]1O)C2 | 29.1
C[C@@]12CC[C@H]3[C@]4(C)CCC[C@@](C)(C(=O)O)[C@H]4C[C@H](O)[C@]3(CC1=O)C2 | 3.46
CC(=O)OCC[N+](C)(C)C [ACETYLCHOLINE IODIDE] | 65
C[C@@]12CC[C@@H]3[C@@](CC[C@H]4[C@@]3(C)CCC[C@@]4(C)C(=O)O)(CC1=O)C2 [ISOSTEVIOL] | 57.4
